In ChEMBL document CHEMBL3745658, “An Orally Bioavailable, Indole-3-glyoxylamide Based Series of Tubulin Polymerization Inhibitors Showing Tumor Growth Inhibition in a Mouse Xenograft Model of Head and Neck Cancer” (J Med Chem, 2015):
Converted amounts (≈) assume the structure as drawn. The source made the active and inactive calls. The calls are words filed in the database; no cut-off is given here.

Legend:
[1] = Solubility in 2% DMSO containing 50 mM potassium phosphate buffer solution pH 7.4 at 10 uM by dynamic light scattering method; details: pH 7.4, 10 µM
[2] = molecular target: T1, Tubulin (Sus scrofa) (UniProt P02554+P02550); assay: Displacement of [3H]-paclitaxel from biotinylated porcine tubulin after 25 mins by competitive binding assay; format: protein assay
Procedure, shortened: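 Biotinylated porcine tubulin precoupled to SPA beads for 30 min at 4 °C, then 0.05 μM [3H]-paclitaxel and test compound added in G-PEM with 1 mM GTP, 3% DMSO, duplicate wells, 25 min at rt. Nonspecific binding taken with 1000-fold unlabeled excess. IC50 from seven-point semilog curves, four-parameter fit.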

[3] = test system: FaDu; assay: Cytotoxicity against human FADU multicellular tumor spheroid assessed as induction of spheroid disruption incubated for 7 days by light microscopy; format: functional, cell-based; details: 168 h
Procedure, shortened: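 Monocultured FaDu spheroids dosed over a concentration range and imaged at 0, 2, 4 and 7 days post-dosing. Volume followed over time, fragmentation scored at the 7-day end point, and EC50 for disruption derived from 7-day dose–response plots. Two independent experiments, mean ± SEM.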

[4] = test system: FaDu; assay: Induction of microtubule disruption in human FADU cells assessed as multipolarization of spindle at 30 nM after 24 hrs by immunofluorescence staining method; format: functional, cell-based
Procedure, shortened: (§1)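 FaDu cells grown on coverslips (15000/well) for 24 h, then exposed to compound for 24 h. Unassembled tubulin was extracted with PHEM/0.5% Triton X-100/10 μM paclitaxel for 3 min. Cells were fixed in PHEM with 8% paraformaldehyde and 0.3% glutaraldehyde on ice, blocked, then stained with FITC anti-α-tubulin (DM1A) and DAPI. Confocal z-stacks were taken at 100×.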

[5] = test system: FaDu; assay: Cytotoxicity against human FADU cells assessed as reduction in cell viability after 72 hrs by MTT assay; format: functional; details: read-out: LC50 (the source's name)
[6] = molecular target: T2, Tubulin (Sus scrofa, UniProt P02554+P02550); assay: (§2) Displacement of [3H]-colchicine from biotinylated porcine tubulin after 2 hrs by competitive binding assay; format: protein assay
Procedure, shortened: (§3)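 Biotinylated porcine tubulin (750 ng/well) with 0.1 μM [3H]-colchicine and test compound in G-PEM with 1 mM GTP, 3% DMSO, duplicate wells, 2 h at 37 °C. Streptavidin SPA beads then added for 45 min at 37 °C. Nonspecific binding taken with 1000-fold unlabeled excess. IC50 from seven-point semilog curves, four-parameter fit.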

[7] = test system: SCC-4; assay: Cytotoxicity against human SCC4 cells assessed as reduction in cell viability after 72 hrs by MTT assay; format: functional, cell-based
Procedure, shortened: (§4)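 Cells plated at an appropriate density and left 24 h to attach, then dosed in triplicate with compound diluted from 10 mM DMSO stocks into full growth medium (added at 2× final concentration). After 72 h, cells PBS-washed and given MTT (0.5 mg/mL in PBS) for 45−60 min. Formazan dissolved in 0.1 M HCl/2-propanol, A570 read (650 nm reference). Viability normalised to DMSO control; LC50 by nonlinear regression.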

[8] = test system: FaDu; assay: Antitumor activity against human FADU cells xenografted in CD-1 mouse assessed as inhibition of tumor growth at 10 mg/kg, po qd for 10 days measured at 13 and 15 days; format: functional, organism-based
Procedure, shortened: (§5)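 FaDu xenografts established in mice before dosing; compound given by oral gavage once daily for 10 days. Tumor volume was followed over time and compared with a vehicle control group, with significance assessed at days 3, 6, 9, 13 and 15. Body weight and survival were also recorded.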

[9] = test system: MES-SA/Dx5; assay: Cytotoxicity against multidrug resistant human MES-SA/Dx5 cells assessed as reduction in cell viability after 72 hrs by MTT assay; format: functional, cell-based; procedure, shortened: as §4
[10] = test system: FaDu; assay: Selectivity index, ratio of EC50 for cell cycle arrest in human FADU cells to LC50 for cytotoxicity against human FADU cells; format: functional
Procedure, shortened: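 G2/M arrest EC50 came from a 24 h dose–response of propidium iodide flow cytometry in FaDu cells. It was compared with the LC50 from a 72 h MTT assay in FaDu cells (triplicate wells, A570, viability relative to DMSO, nonlinear regression).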

[11] = Metabolic stability in CD-1 mouse liver microsomes assessed as half life at 1 uM preincubated for 5 mins before addition of NADPH by LC-MS/MS method; format: ADME
[12] = test system: FaDu; assay: Cell cycle arrest in human FADU cells assessed as accumulation at G2/M phase after 24 hrs by propidium iodide staining-based flow cytometry; format: functional
Procedure, shortened: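 FaDu cells seeded at 10^5/well, attached overnight, then exposed to compound in full growth medium at 37 °C for 24 h. Cells were trypsinized, fixed in ice-cold 70% ethanol, treated with RNase A (100 μg/mL), stained overnight in the dark with propidium iodide (50 μg/mL), and analysed by flow cytometry with at least 10000 events per sample.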

[13] = molecular target: T1, Tubulin (Sus scrofa); assay: Displacement of [3H]-vinblastine from biotinylated porcine tubulin after 15 mins by competitive binding assay; format: protein assay
Procedure, shortened: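 Biotinylated porcine tubulin, 0.2 μM [3H]-vinblastine, SPA beads and test compound combined together in G-PEM with 1 mM GTP, 3% DMSO, duplicate wells, 15 min at rt before counting. Nonspecific binding taken with 1000-fold unlabeled excess. IC50 from seven-point semilog curves, four-parameter fit.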

[14] = test system: SK-MEL-28; assay: Cytotoxicity against human SK-MEL-28 cells assessed as reduction in cell viability after 72 hrs by MTT assay; format: functional, cell-based; procedure, shortened: as §4
[15] = Solubility in 2% DMSO containing 50 mM potassium phosphate buffer solution at pH 7.4 by dynamic light scattering method; details: 50 mM potassium phosphate buffer with 2% DMSO
[16] = test system: FaDu; assay: Antitumor activity against human FADU cells xenografted in CD-1 mouse assessed as inhibition of tumor growth at 10 mg/kg, po qd for 10 days measured at 3 to 9 days; format: functional, organism-based; procedure, shortened: as §5
[17] = test system: SH-SY5Y; assay: Cytotoxicity against human SH-SY5Y cells assessed as reduction in cell viability after 72 hrs by MTT assay; format: functional, cell-based; procedure, shortened: as §4
[18] = test system: FaDu; assay: Cytotoxicity against human FADU multicellular tumor spheroid assessed as effect on normal spheroid growth at 1 uM incubated for 2 to 3 days by light microscop; format: cell-based
Procedure, shortened: (§6)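 FaDu monoculture spheroids were dosed once and imaged at 0, 2, 4 and 7 days after dosing. Fragmentation and growth were judged against untreated spheroids.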

[19] = Apparent permeability from apical to basolateral side in human Caco2 cells at 10 uM at pH 7.4 after 60 mins by mass spectrometry; details: Caco-2, pH 7.4
[20] = test system: MES-SA; assay: Cytotoxicity against human MES-SA cells assessed as reduction in cell viability after 72 hrs by MTT assay; format: functional, cell-based; procedure, shortened: as §4
[21] = test system: FaDu; assay: Induction of microtubule disruption in human FADU cells at 150 nM after 24 hrs by immunofluorescence staining method; format: functional, cell-based; procedure, shortened: as §1
[22] = Efflux ratio of apparent permeability from basolateral to apical side over apical to basolateral side in human Caco2 cells; details: Caco-2
[23] = molecular target: T2, Tubulin; assay: Inhibition of porcine brain tubulin polymerization assessed as reduction in GTP-induced microtubule assembly after 60 mins by OD340 method
[24] = test system: FaDu; assay: Cytotoxicity against human FADU multicellular tumor spheroid assessed as dispersion of cells from the spheroid at 1 uM incubated for 2 to 7 days by light microscopy; format: functional, cell-based; procedure, shortened: as §6
[25] = molecular target: T1, Tubulin (Sus scrofa); assay: as §2; format: protein assay; procedure, shortened: as §3
[26] = Aqueous solubility of the compound by UV-HPLC
[27] = Solubility in 2% DMSO containing 50 mM potassium phosphate buffer solution pH 7.4 at 1 uM by dynamic light scattering method; format: physicochemical; details: pH 7.4, 1 µM

| Compound | solubility [1] | Activity [2] | CC50 [5] [nM] | Activity [7] | Activity [9] | Activity [13] | Activity [14] | Activity [17] | Activity [20] | Activity [25] | further results |
| --- | --- | --- | --- | --- | --- | --- | --- | --- | --- | --- | --- |
| COc1ccc(NC(=O)C(=O)c2cn(CC3CCCO3)c3ccccc23)cn1 (stereo not drawn) | soluble | inactive | 31 | Active | Active | Active | Active | Active | Active |  | EC50 [3]: 77 nM; Activity [4]: Active; IC50 [6]: 420 nM; Activity [8]: Active; Ratio [10]: 5; half-life at 1 µM [11]: 34 min; Activity [12]: Dose-dependent effect; EC50 [12]: 160 nM; solubility kinetic [15]: 10 µM (≈ 3.79 µg/mL); TGI [16]: Active; Activity [18]: Non-toxic; Papp A→B at 1 h, 10 µM [19]: 35 ×10⁻⁶ cm/s; Activity [21]: Active; efflux ratio [22]: 0.7; IC50 [23]: 8300 nM; Activity [24]: Active |
| COc1cc([C@@H]2c3cc4c(cc3[C@H](O)[C@H]3COC(=O)[C@H]23)OCO4)cc(OC)c1OC |  |  |  |  |  |  |  |  |  | Active |  |
| O=C(Nc1ccncc1)C(=O)c1cn(Cc2ccc(Cl)cc2)c2ccccc12 [INDIBULIN] | Insoluble |  | 32 | Active | Active |  | Active | Active | Active |  | solubility [26]: ≤ 1 µM; solubility [27]: Insoluble |
| CC(=O)O[C@@]12CO[C@@H]1C[C@H](O)[C@@]1(C)C(=O)[C@H](O)C3=C(C)[C@@H](OC(=O)[C@H](O)[C@@H](NC(=O)OC(C)(C)C)c4ccccc4)C[C@@](O)([C@@H](OC(=O)c4ccccc4)[C@H]21)C3(C)C |  | Active |  |  |  | Active |  |  |  | inactive |  |
